Laboratory results: ChEMBL document CHEMBL5532647, “Design, synthesis, ADME and biological evaluation of benzylpiperidine and benzylpiperazine derivatives as novel reversible monoacylglycerol lipase (MAGL) inhibitors” (Eur J Med Chem, 2024)
Calls of active or inactive are those of the source. No cut-off for these calls is given here.

Assays:
[1] = target: T1, Monoglyceride lipase (Homo sapiens, UniProt Q99685); test: Inhibition of human recombinant MAGL using 4-nitrophenylacetate as substrate incubated for 30 mins by microplate reader analysis
T1 sequence (Q99685 whole entry): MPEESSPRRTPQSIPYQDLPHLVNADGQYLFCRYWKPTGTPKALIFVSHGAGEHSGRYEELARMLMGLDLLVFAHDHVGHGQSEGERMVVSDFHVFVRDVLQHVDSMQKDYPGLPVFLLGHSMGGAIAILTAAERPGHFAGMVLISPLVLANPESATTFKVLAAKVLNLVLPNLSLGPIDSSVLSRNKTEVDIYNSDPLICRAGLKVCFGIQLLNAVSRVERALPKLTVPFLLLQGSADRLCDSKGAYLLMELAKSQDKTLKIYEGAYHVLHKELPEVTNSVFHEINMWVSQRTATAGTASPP

[2] = target: T2, Monoglyceride lipase (Homo sapiens) (UniProt Q99685); test: Reversible inhibition of human recombinant MAGL using 4-nitrophenylacetate as substrate incubated for 15 mins in presence of DTT by microplate reader analysis
T2 sequence (whole entry): T1 sequence (Q99685 whole entry)
Procedure, shortened: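 Human recombinant MAGL (11 ng/well) in 10 mM Tris, pH 7.2, with 1 mM EDTA and 0.1 mg/mL BSA, at room temperature. Compound plus 4-NPA incubated 15 min with 10 μM DTT before enzyme addition. Compound final 320–0.02 nM. Absorbance at 405 nm after 30 min, blank-subtracted. IC50 from sigmoidal dose–response fit.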

[3] = target: T2, Monoglyceride lipase (Homo sapiens); test: Reversible inhibition of human recombinant MAGL using 4-nitrophenylacetate as substrate preincubated with compound for 60 mins followed by substrate addition and measured after 30 mins by microplate reader analysis; settings: time 90.0 min
Procedure, shortened: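 Human recombinant MAGL (11 ng/well) in Tris pH 7.2 buffer with EDTA and BSA, preincubated with compound for 0, 30 or 60 min at room temperature. Reaction then started with 4-NPA 500 μM (solution added). Absorbance at 405 nm after 30 min. IC50 from triplicates of two independent experiments.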

[4] = target: T1, Monoglyceride lipase; test: Reversible inhibition of MAGL in human U-937 cells using 2-oleoylglycerol as substrate preincubated with compound for 30 mins followed by substrate addition and measured after 5 mins; format: cell-based
Procedure, shortened: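 Intact U937 cells co-incubated with compound for 30 min. Then 10 μM 2-oleoylglycerol plus 1.0 nM [3H]2-OG tracer added for a further 5 min at 37 °C. JZL-184 (1 μM) served as full-inhibition control. Two independent experiments in triplicate. IC50 given as mean (95% CI).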

[5] = target: Cannabinoid receptor 2 (Homo sapiens) (UniProt P34972); test: Displacement of [3H]CP55940 from human CB2 receptor at 10 uM incubated for 90 mins
Procedure, shortened: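 Membranes expressing hCB1 or hCB2 in 50 mM Tris-HCl buffer, pH 7.4, with 2.5 mM EDTA, 5 mM MgCl2 and 0.5% fatty acid-free BSA. Incubated with compound (10 μM screening) or vehicle plus 0.5 nM [3H]CP55,940 for 90 min at 30 °C. Non-specific binding defined with 10 μM […]. GF/B filtration, ice-cold buffer washes, radioactivity counted. Two independent experiments in triplicate.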

[6] = target: T3, Monoacylglycerol lipase ABHD6 (Homo sapiens) (UniProt Q9BV23); test: Inhibition of human ABHD6 transfected in HEK293 cells at 10 uM preincubated with compound for 30 mins followed by 2-OG addition and measured after 5 mins by liquid scintillation spectroscopy; format: cell-based; settings: time 35.0 min
T3 sequence (whole entry): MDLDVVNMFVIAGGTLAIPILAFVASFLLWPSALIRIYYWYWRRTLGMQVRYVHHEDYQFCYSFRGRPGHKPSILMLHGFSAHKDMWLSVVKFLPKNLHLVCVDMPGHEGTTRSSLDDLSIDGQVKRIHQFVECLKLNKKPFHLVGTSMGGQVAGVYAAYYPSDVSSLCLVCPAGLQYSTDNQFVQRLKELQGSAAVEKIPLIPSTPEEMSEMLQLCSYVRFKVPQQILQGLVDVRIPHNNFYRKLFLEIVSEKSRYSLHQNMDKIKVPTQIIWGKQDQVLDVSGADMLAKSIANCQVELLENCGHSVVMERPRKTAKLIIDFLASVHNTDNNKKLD
Procedure, shortened: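 Homogenates (40 μg) of HEK293 cells stably transfected with hABHD6 or hABHD12. Compound 10 μM preincubated 30 min at 37 °C, 500 rpm, in Tris/EDTA buffer with 0.1% fatty acid-free BSA, pH 7.6. Controls: WWL70 10 μM or THL 20 μM; DMSO vehicle. 2-OG 10 μM added for 5 min at 37 °C. Stopped with ice-cold CHCl3:MeOH; aqueous phase counted. No-enzyme blanks used; non-transfected HEK293 hydrolysis subtracted.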

[7] = target: T4, Monoglyceride lipase (Mus musculus) (UniProt O35678); test: Reversible inhibition of mouse brain MAGL at 10 uM incubated with compound for 25 mins by TAMRA-FP probe based SDS-PAGE analysis; format: tissue-based
T4 sequence (whole entry): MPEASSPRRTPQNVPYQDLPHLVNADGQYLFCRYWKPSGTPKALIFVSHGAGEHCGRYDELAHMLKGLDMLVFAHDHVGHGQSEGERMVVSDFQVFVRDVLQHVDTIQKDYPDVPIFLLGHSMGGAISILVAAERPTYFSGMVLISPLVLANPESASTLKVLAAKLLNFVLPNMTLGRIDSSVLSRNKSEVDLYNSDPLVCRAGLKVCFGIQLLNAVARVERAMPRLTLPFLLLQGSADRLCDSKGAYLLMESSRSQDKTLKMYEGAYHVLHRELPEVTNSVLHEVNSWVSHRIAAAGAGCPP
Procedure, shortened: (§1)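 Mouse brain membranes (2 mg/mL final, in PBS) preincubated 25 min at 25 °C with test compound (10 μM final) or DMSO vehicle. Controls: JZL-184, URB597 4 μM, WWL70 10 μM, THL, MAFP 5 μM. TAMRA-FP 125 nM final added for 5 min at 25 °C. Reaction stopped with Laemmli buffer, 3 min at 25 °C then 10 min at 90 °C. Separation by 10% SDS-PAGE, fluorescence scanning, three independent experiments.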

[8] = target: T5, Lysophosphatidylserine lipase ABHD12 (Mus musculus) (UniProt Q99LR1); test: Inhibition of mouse brain ABHD12 at 10 uM incubated with compound for 25 mins by TAMRA-FP probe based SDS-PAGE analysis; format: tissue-based; procedure, shortened: as §1
T5 sequence (whole entry): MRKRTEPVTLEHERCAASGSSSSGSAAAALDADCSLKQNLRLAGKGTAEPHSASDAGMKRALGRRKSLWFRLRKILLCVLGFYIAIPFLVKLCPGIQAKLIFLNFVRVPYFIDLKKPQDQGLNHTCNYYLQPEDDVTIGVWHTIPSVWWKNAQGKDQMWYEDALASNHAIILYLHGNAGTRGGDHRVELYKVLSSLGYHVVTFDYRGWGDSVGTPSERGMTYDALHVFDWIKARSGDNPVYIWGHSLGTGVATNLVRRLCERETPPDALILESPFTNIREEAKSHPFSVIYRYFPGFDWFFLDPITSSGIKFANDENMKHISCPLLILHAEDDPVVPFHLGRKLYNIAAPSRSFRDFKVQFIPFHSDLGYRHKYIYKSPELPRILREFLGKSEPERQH

Cannabinoid receptor 2 (Homo sapiens), sequence (P34972 whole entry): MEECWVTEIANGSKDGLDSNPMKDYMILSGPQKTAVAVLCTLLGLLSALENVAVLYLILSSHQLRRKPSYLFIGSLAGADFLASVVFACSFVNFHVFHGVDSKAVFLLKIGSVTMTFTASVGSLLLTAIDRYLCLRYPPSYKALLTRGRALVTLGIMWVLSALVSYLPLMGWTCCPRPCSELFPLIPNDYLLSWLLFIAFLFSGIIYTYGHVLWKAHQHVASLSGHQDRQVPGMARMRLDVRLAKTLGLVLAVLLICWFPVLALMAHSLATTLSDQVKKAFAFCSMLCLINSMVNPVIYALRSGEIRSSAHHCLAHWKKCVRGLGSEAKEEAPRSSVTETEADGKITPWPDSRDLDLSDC

SMILES	IC50 [1]	inhibition [2]	inhibition [3]	IC50 [4]	Activity [5]	inhibition [6]	inhibition [7]	inhibition [8]
O=C(c1cc(O)ccc1F)N1CCN(Cc2cccc(Sc3cc(C(F)(F)F)ccn3)c2)CC1	5.2 nM	inactive	Active	489 nM	inactive	inactive	Active	inactive
O=C(c1cccc(O)c1)N1CCC(Cc2ccc(F)c(Sc3cc(C(F)(F)F)ccn3)c2)CC1	2.7 nM	inactive	Active	193 nM	inactive	inactive	Active	inactive
O=C(c1cccc(O)c1)N1CCC(Cc2cccc(Sc3cc(C(F)(F)F)ccn3)c2)CC1	2.5 nM	inactive	Active	197 nM	inactive	inactive	Active	inactive
O=C(c1cc(O)ccc1F)N1CCC(Cc2cccc(Sc3cc(C(F)(F)F)ccn3)c2)CC1	1.3 nM	inactive	Active	199 nM	inactive	inactive	Active	inactive
